High-throughput results: PubChem BioAssay, Broad Institute
In the library only some 2.2% were active in any assay of this set; here they are far more common.
FN deposit inh – inhibitors of fibronectin matrix deposition, primary screen, AH1F cells, Alexa488-fibronectin fluorescence, plate reader. AH1F fibroblasts, overnight. inhibition, % at 12.6 µM. 350,000 tested, 0.086% active;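 active = mean inhibition across replicates of 30% or more, regardless of how many single replicates reach that level; inconclusive = mean under 30% yet at least half of replicates reach 30%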
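Material: AH1F fibroblasts assembling fluorescent fibronectin matrix; amount: 10000 AH1F cells/well; medium: DMEM, 2% serum; reagent: Alexa488-fibronectin, 24 nM final in well; dosing: single compound dose, delivered by pin transfer; incubation: 1 h adhesion, overnight exposure; detection: fluorescence after three HBSS washes, excitation 485 nm, emission 525 nm; measure: fibronectin deposition inhibition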
ERp5 inh – inhibitors of ERp5-driven insulin aggregation, primary screen, biochemical, turbidity, absorbance 650 nm, single point; Protein disulfide-isomerase A6 (Homo sapiens), Q15084; 90 min; inhibition, % at 9.99 µM; 350,000 tested, 0.05% active;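 active = mean replicate inhibition above about 25%, with every replicate also reaching it, limit read from the data, passing the limit was not always enough; inconclusive = only one of those two criteria met; inactive = neither criterion met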
Env fusion inh – inhibitors of HIV-1 Env-driven cell-cell fusion, primary screen, HeLa-JRFL effector, CEM21 target cells, luciferase | inhibition, % at 12.3 µM | 360,000 tested, 1.1% active | AID 651610, 2012;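 active = mean replicate inhibition score of at least 50 and every replicate individually at or above 50; inconclusive = only one of the two criteria met; inactive = mean below 50 and not all replicates reaching 50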
PDI turbidity – inhibitors of human PDI, primary screen, biochemical, turbidity, single point, plate reader; inhibition, % at 10 µM; 350,000 tested, 0.052% active; PDI insulin aggregation turbidity, A650, 90 min; Protein disulfide-isomerase (Homo sapiens), P07237;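 active = mean inhibition across replicates of 30% or more, whatever share of single replicates reach that level; inconclusive = mean inhibition below 30% while every single replicate reaches 30%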
Target sequence (P07237 whole entry, looked up): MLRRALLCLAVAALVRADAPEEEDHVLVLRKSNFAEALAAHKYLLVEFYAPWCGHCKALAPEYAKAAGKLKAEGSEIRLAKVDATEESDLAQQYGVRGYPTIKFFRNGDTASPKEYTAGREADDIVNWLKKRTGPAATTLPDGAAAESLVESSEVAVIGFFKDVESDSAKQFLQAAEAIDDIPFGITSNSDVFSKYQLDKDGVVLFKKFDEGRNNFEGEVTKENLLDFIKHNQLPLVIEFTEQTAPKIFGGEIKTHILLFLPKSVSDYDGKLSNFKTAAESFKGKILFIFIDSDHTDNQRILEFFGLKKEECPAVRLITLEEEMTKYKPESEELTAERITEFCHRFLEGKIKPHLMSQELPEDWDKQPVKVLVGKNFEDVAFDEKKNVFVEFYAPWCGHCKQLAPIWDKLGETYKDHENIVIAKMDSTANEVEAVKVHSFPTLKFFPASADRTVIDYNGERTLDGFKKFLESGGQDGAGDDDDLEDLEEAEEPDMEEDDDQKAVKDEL
Ecoli rRNA inh – reduced GFP signal of wild-type E. coli, primary screen, bacterial rRNA inhibitor project, GFP/RFP fluorescence, OD600, single point; E. coli WT GFP vs humanized-ribosome RFP mutants, 24 h; stronger effect = lower value; DMSO median 0, no signal -100; GFP signal change (wild-type ribosome), % (test concentration not listed); 350,000 tested, 1.6% active; AID 720706, 2013;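 active = significant combined selectivity score with lowered wild-type GFP, culture density cut under 30%, mutant RFP and density less affected; inactive = any of these conditions unmet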
PvdQ inh – P. aeruginosa PvdQ acylase inhibitors, primary screen, biochemical, fluorescence, plate reader and imaging, single point. PvdQ acylase [Pseudomonas aeruginosa LESB58]. AID 488965, 2010. 340,000 tested, 0.063% active. inhibition, % at 10 µM. purified PvdQ acylase; in the data active = inhibition above about 30%, passing the limit was not always enough; inconclusive = no clear call, values can overlap the other calls
Each line names hits and unclear results; the compound was inactive in the other large screens; ! = a repeat was not active; [ ] = another dose, or the depositor's remark.

O=C(CCCc1ccccc1)NC1CC1	none (no result: ERp5 inh, Ecoli rRNA inh)
O=C(NCc1cccnc1)c1ccc(COc2ccccc2Br)o1	Ecoli rRNA inh -24 (no result: FN deposit inh, Env fusion inh)
CC[n+]1c(/C=C/c2ccc(OC)c(OC)c2)ccc2ccccc21	none
CC(C)N(Cc1nc(-c2ccccc2)no1)C(=O)CN(C)S(=O)(=O)c1ccc(Br)cc1	Env fusion inh 70 (no result: FN deposit inh, ERp5 inh, Ecoli rRNA inh)
Cc1ccc2[nH]c(C)c(CCNC(=O)c3c(N)no[n+]3[O-])c2c1	Ecoli rRNA inh -35.4
NC(=S)NNc1c(F)c(F)c(F)c(F)c1F	Ecoli rRNA inh -26
C[C@@H]1CN([C@@H](C)CO)C(=O)c2cc(NS(=O)(=O)c3ccccc3)ccc2O[C@@H]1CN(C)S(C)(=O)=O	none (no result: FN deposit inh, Env fusion inh, PDI turbidity, PvdQ inh)
CCOC(=O)C1CCCN(Cc2ccccc2F)C1 (configuration not stated)	none (no result: FN deposit inh, ERp5 inh, Env fusion inh, Ecoli rRNA inh)
CC(=O)c1ccc(N2CCN(c3ccc(C(N)=O)cc3[N+](=O)[O-])CC2)cc1	none
CNC[C@@H]1OCCCC[C@@H](C)Oc2ccc(NS(=O)(=O)c3ccc(OC)cc3)cc2C(=O)N([C@@H](C)CO)C[C@H]1C	none (no result: FN deposit inh, ERp5 inh, PDI turbidity, PvdQ inh)
CCOC(=O)N1CCN(C(=O)CN(C2CCCCC2)S(=O)(=O)c2ccc(F)cc2)CC1	none (no result: ERp5 inh, Ecoli rRNA inh)
CCc1ccccc1NC(=S)NCC1CCN(c2ccc(OC)cc2)C1 (configuration not stated)	Ecoli rRNA inh -18
COc1cc(/C=N/NS(=O)(=O)c2ccc3ccccc3c2)ccc1OCc1ccc(C(=O)O)cc1	Ecoli rRNA inh -23
O/N=C/c1ccnc(SCc2ccccc2)n1	Ecoli rRNA inh -16
COc1ccc(N(CC(=O)Nc2ccc(C)c(C)c2)S(=O)(=O)c2c(C)noc2C)cc1	none
COC(=O)C[C@@H]1CC[C@H]2[C@@H](COc3ccc(NC(=O)c4cccc(F)c4)cc3C(=O)N2C)O1	none (no result: PDI turbidity, PvdQ inh)
Cc1ccc(S(=O)(=O)N(C)C[C@@H]2Oc3ccc(NC(=O)Nc4ccc(C(F)(F)F)cc4)cc3CC(=O)N([C@H](C)CO)C[C@@H]2C)cc1	Env fusion inh 76[16.7 µM] (no result: PDI turbidity, PvdQ inh)
Cc1ccc2nc(-c3ccc(N)cc3)sc2c1	Ecoli rRNA inh -44
Nc1ncnc2c1ncn2C1O[C@H](CO)[C@@H](O)[C@@H]1O (some centres not stated)	none (no result: Ecoli rRNA inh)
COc1ccc2c3c(n(C)c2c1)[C@H](CO)N(Cc1ccccc1OC)CC31CCN(C(=O)C2CC2)CC1	none (no result: FN deposit inh, Env fusion inh, PDI turbidity, PvdQ inh)
Cc1cccc(/C=N\NC(=O)c2ccccc2-n2cccc2)c1	none
COc1ccc(-c2csc(NC(=O)C3CCN(C(=O)c4ccc(F)cc4)CC3)n2)cc1OC	ERp5 inh 29 (no result: FN deposit inh)
CN(C)c1ccnc2c[cH-]cc12.[Fe].c1ccc(-[c-]2[c-](-c3ccccc3)[c-](-c3ccccc3)[c-](-c3ccccc3)[c-]2-c2ccccc2)cc1 (configuration not stated)	Env fusion inh 57
C/C=C/c1cccc(-c2nc(C(=O)N3CCN(C)CC3)cc3c2[C@H](CCO)N(C(=O)NC(C)C)C3)c1	none (no result: Env fusion inh, PDI turbidity, PvdQ inh)
COc1ccc(-c2cn(CC[C@@H]3CC[C@H](NC(=O)Nc4ccc(F)cc4)[C@@H](CO)O3)nn2)cc1	none (no result: Env fusion inh, PDI turbidity, PvdQ inh)
C=CCn1cccc(C(=O)Nc2ccc(C)cc2)c1=O	none
CC1CCCC(C)N1CCCNC(=O)c1ccc2c(c1)NC(=O)c1ccccc1S2 (configuration not stated)	Env fusion inh inconclusive
C/C(=N\Nc1ccc(C(=O)O)cc1)c1ccc2c(c1)Nc1ccccc1S2	Ecoli rRNA inh -45
C[C@@H]1CCCCO[C@@H](CN(C)S(C)(=O)=O)[C@@H](C)CN([C@H](C)CO)C(=O)c2cc(NC(=O)Nc3ccc(F)cc3)ccc2O1	none (no result: FN deposit inh, ERp5 inh, PDI turbidity, PvdQ inh)
Cc1ccc(S(=O)(=O)N2C[C@@H]3CCCC[C@@H]3[C@@H](C)[C@H]2c2cn(Cc3ccccc3)c3ccccc23)cc1	Env fusion inh 63
COc1ccc(CN(C)C[C@@H]2OCCCC[C@H](C)Oc3ccc(NC(=O)Nc4ccc(OC)cc4)cc3C(=O)N([C@@H](C)CO)C[C@@H]2C)cc1	Env fusion inh 64[16.7 µM] (no result: PDI turbidity, PvdQ inh)
c1coc(CNc2c3c(nc4ccccc24)CCC3)c1	Env fusion inh 75 (no result: FN deposit inh, ERp5 inh, Ecoli rRNA inh)
COc1ccc(S(=O)(=O)N2C[C@H](O)COC[C@H]3O[C@@H](CC(=O)NCc4ccc(Cl)c(Cl)c4)CC[C@@H]32)cc1	none (no result: PDI turbidity, PvdQ inh)
Cc1cc(C)c(C#N)c(SCS(=O)Cc2ccccc2)n1 (configuration not stated)	none (no result: ERp5 inh, Ecoli rRNA inh)
Cc1nn(Cc2c(F)c(F)c(F)c(F)c2F)c(C)c1NC(=O)c1ccc(COc2ccc(Cl)cc2Cl)o1	Env fusion inh 68 (no result: ERp5 inh, Ecoli rRNA inh)
Cc1ccc(CNC(=O)CN2C(=O)NC(C)(c3cccc(Br)c3)C2=O)cc1 (configuration not stated)	Ecoli rRNA inh -29
C[C@@H]1CN([C@@H](C)CO)C(=O)c2cc(NS(=O)(=O)c3ccc(Cl)cc3)ccc2O[C@@H](C)CCCCO[C@@H]1CN(C)Cc1ccc2c(c1)OCO2	none (no result: PDI turbidity, PvdQ inh)
CC1=C(C(=O)OCc2ccccc2)C(c2cccnc2)c2c(n(C)c(=O)n(C)c2=O)N1 (configuration not stated)	Ecoli rRNA inh -17! (no result: Env fusion inh)
CC(C)CC#Cc1cnc2c(c1)C(=O)N([C@H](C)CO)C[C@H](C)[C@@H](CN(C)Cc1cccc(F)c1)O2	none (no result: FN deposit inh, PDI turbidity, PvdQ inh)
CN(C)c1ccnc(Nc2ccccc2)c1C#N	none
CN(C[C@H](Cc1ccccc1)N(C[C@H](c1ccccc1)N(CCc1ccccc1)N=O)N=O)N=O	Env fusion inh 74
CC1C=NC(S(=O)(=O)N2CC[C@@H]3[C@H]2c2cc(-c4ccc(F)cc4)ccc2N(C)[C@H]3CO)=N1 (some centres not stated)	none (no result: ERp5 inh, Env fusion inh, PDI turbidity, PvdQ inh)
CO[C@H]1CN(C)C(=O)c2ccc(NC(=O)C3CCC3)cc2OC[C@H](C)N(Cc2cccnc2)C[C@@H]1C	none (no result: Env fusion inh, PDI turbidity, PvdQ inh)
CCCc1sc(N/N=C/c2ccccn2)nc1-c1ccc(F)cc1	none (no result: FN deposit inh, ERp5 inh, Env fusion inh, Ecoli rRNA inh)
CC(C)(C)OC(=O)N(CCc1ccccc1)Cc1cccc(OCc2cccc(NC(=O)c3ccccc3)c2)c1	Env fusion inh 66
Cc1ccc(S(=O)(=O)Nc2ccccc2CNc2ccccn2)cc1	ERp5 inh inconclusive, Ecoli rRNA inh -28
O=C(C[C@H]1C[C@@H]2c3cc(NC(=O)C4CCOCC4)ccc3O[C@@H]2[C@@H](CO)O1)NCC(F)(F)F	none (no result: FN deposit inh, PDI turbidity, PvdQ inh)
